# In PubChem BioAssay:
# Values joined by “and” are separate entries in the source; they are usually repeats but may differ in a detail not shown here. Equal values may be shown once. Active and inactive are the calls of the source. Rule as the data show it, unless noted: active = inhibition above about 30%; inactive = the rest.
# Columns and labels:
# [1] = SK-BR-3 cell growth inhibitors, pilot screen, 24 h, human (AID 572;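 active = viability at or below 10% of carrier control in both of two separate runs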;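 also: compound exposure lasted between 18 and 24 h rather than exactly 24 h; 100% = carrier-treated control wells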); details: SK-BR-3 viability, CellTiter-Glo luminescence, at 10 µM, stronger effect = lower value
# [2] = HUVEC growth inhibition – cell-based, human, primary screen (AID 575;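 active = viability at or below 30% in both replicate assays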;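 also: 100% = median of untreated cell wells with 0.1% DMSO on each plate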); details: HUVEC proliferation, CellTiter-Glo luminescence, 72 h; at 10 µM; stronger effect = lower value
# Method in brief: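 Assay system: primary human umbilical vein endothelial cells / Buffer or medium: endothelial basal medium with 2% FBS plus growth supplements / Compound dosing: one dose, 10 µM final, 0.1% DMSO / Timing: 72 h treatment at 37 °C / Signal: CTG luminescence / Benchmarks: 32 DMSO-only cell-control wells (high), 32 MePR drug-control wells (low) per plate / Plate: collagen-coated 384-well format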
# [3] = growth inhibitors of H69AR lung tumor, primary screen, human, duplicate replicates (AID 580;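 active = viability at or under a set limit in both replicates, limit being median viability minus 3 SD, cut at about 48% in these data, passing the limit was not always enough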;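 also: 100% = mean luminescence of untreated wells and 0% = no signal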); details: H69AR lung tumor cells viability, ATP luminescence, 72 h; at 10 µM; stronger effect = lower value
# [4] = reversal of MRP1-mediated doxorubicin resistance, pilot screen, H69AR cells, doxorubicin co-treatment (AID 601;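 active = viability loss from added drug above about 55%, and viability with drug at most 40%, in both replicates, limit read from the data, passing the limit was not always enough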); details: CellTiter-Glo, 72 h, at 10 µM; for differential viability (reversal): stronger effect = higher value
# [5] = 384-well plate pilot, post-Golgi transport modulator project, inhibition of yeast transport mutant growth (AID 636; in the data active = inhibition above about 31%); details: absorbance 615 nm, about 18 h, stronger effect = higher value
# [6] = growth suppression of yeast trafficking mutant, preliminary HTS, modulators of trafficking downstream of Golgi apparatus project, 1536-format plate, OD 615 nm (AID 637); details: yeast transport mutant growth, absorbance 615 nm, 18 h; stronger effect = higher value
# [7] = H69AR cells + 2 uM doxorubicin, measured here: viability with 2 uM doxorubicin, stronger effect = lower value
# [8] = H69AR cells, compound alone cytotoxicity
SMILES,viability [1],viability [2],viability [3],differential viability (reversal) ([4]; H69AR cells + 2 uM doxorubicin),"viability [4, 7]","viability [4, 8]",inhibition [5],inhibition [6]
CCCCc1c(O)nc(N2CCN(Cc3ccccc3)CC2)[nH]c1=O,93% (inactive),98.8% (inactive),96.1% (inactive),-1.67% (inactive),97.8%,96.1%,-7.16% (inactive),-1.82% (inactive)
CC(C)(C)NCC(O)c1cc(O)cc(O)c1 (stereo unspecified),127% (inactive),109% (inactive),98.9% (inactive),7.49% (inactive),91.4%,98.9%,-2.73% (inactive),2.5% (inactive)
O=C(NCc1ccccn1)c1cc(-n2cnnc2)ccc1Cl,86% (inactive),88.6% (inactive),101% (inactive),-1.2% (inactive),102%,101%,-2.73% (inactive),2.79% (inactive)
Cc1ccc(NC(=O)CN(C)S(=O)(=O)c2cccc3nsnc23)cc1Cl,103% (inactive),83.3% (inactive),84.5% (inactive),-7.79% (inactive),92.2%,84.5%,1.76% (inactive),-3.09% (inactive)
COc1cc(CO)cc(-c2cc(CO)cc(OC)c2OC)c1OC,82% (inactive),95.8% (inactive),92.5% (inactive),1.68% (inactive),90.9%,92.5%,-8.67% (inactive),-6.91% (inactive)
CN(C)c1ccc(NC(=O)c2ccncc2)c2ccccc12,113% (inactive),108% (inactive),101% (inactive),5.85% (inactive),95.2%,101%,-7.43% (inactive),-0.73% (inactive)
CC1=NN(c2ccccc2)C(=O)C1,96% (inactive),74.6% (inactive),94.5% (inactive),-10.1% (inactive),105%,94.5%,1.95% (inactive),0.67% (inactive)
CCOc1cc(C2C(C#N)=C(N)Oc3n[nH]c(CC)c32)ccc1OCCN1CCOCC1 (stereo unspecified),87% (inactive),95.6% (inactive),110% (inactive),11% (inactive),99%,110%,0.27% (inactive),0.32% (inactive)
CCCN(CCC)C(=O)C(CCC(=O)O)NC(=O)c1ccccc1 (stereo unspecified),108% (inactive),94.9% (inactive),105% (inactive),9.32% (inactive),95.9%,105%,-5.32% (inactive),2.33% (inactive)
CCOC(=O)c1ccccc1NC1CC(=O)N(c2ccccc2C)C1=O (stereo unspecified),98% (inactive),101% (inactive),98.4% (inactive),8.82% (inactive),89.6%,98.4%,-2.13% (inactive),-6.73% (inactive)
N#Cc1cc2ccccc2nc1SCC(=O)Nc1ccccc1N1CCOCC1,93% (inactive),64.4% (inactive),82.2% (inactive),-10.8% (inactive),93%,82.2%,-3.25% (inactive),0.33% (inactive)
CCOC(=O)CSc1nnc2n1C(C)(C)Cc1ccccc1-2,110% (inactive),111% (inactive),101% (inactive),-5.61% (inactive),106%,101%,4.32% (inactive),-0.91% (inactive)
Cc1c(Cl)cccc1Nc1ccccc1C(=O)O,108% (inactive),56.7% (inactive),111% (inactive),9% (inactive),102%,111%,-1.17% (inactive),5.33% (inactive)
O=C(c1c(Cl)nc2sccn12)N(C(=O)c1c(Cl)nc2sccn12)c1ccc(Cl)cn1,131% (inactive),43.6% (inactive),70.8% (inactive),-7.89% (inactive),78.7%,70.8%,-3.38% (inactive),3.11% (inactive)
CCn1cc(C(=O)NCc2ccco2)c(=O)c2cc(F)c(N3CCN(C(=O)c4ccco4)CC3)cc21,94% (inactive),62.4% (inactive),58.6% (inactive),40.8% (inactive),17.7%,58.6%,-7.4% (inactive),-1.45% (inactive)
C/C=C(\C)c1nnc(NC(=O)OCC)s1,94% (inactive),117% (inactive),96.4% (inactive),6.96% (inactive),89.4%,96.4%,-2.84% (inactive),-0.91% (inactive)
O=C(NCCCN1CCCC1=O)C1CCN(S(=O)(=O)N2CCOCC2)CC1,90% (inactive),118% (inactive),100% (inactive),5.27% (inactive),94.8%,100%,5.41% (inactive),-1.45% (inactive)
O=c1c2[nH]c3ccc(Cl)cc3c2ncn1Cc1ccccn1,94% (inactive),107% (inactive),101% (inactive),13.4% (inactive),87.9%,101%,-3.33% (inactive),-3.27% (inactive)
Cc1cc(Nc2ccccc2)n(-c2ccccc2)n1,123% (inactive),94.3% (inactive),101% (inactive),5.72% (inactive),95.6%,101%,-1.1% (inactive),-6.61% (inactive)
CC(=O)Nc1ccc(S(=O)(=O)N2CCN(c3cc(C)nc4ccccc34)CC2)cc1,103% (inactive),96.7% (inactive),87.1% (inactive),0.84% (inactive),86.2%,87.1%,-5.41% (inactive),-3.09% (inactive)
O=C(CCCCn1c(=O)c2ccccc2n(Cc2ccc(Cl)cc2)c1=O)NCc1ccco1,100% (inactive),38.6% (inactive),29.6% (active),-13.4% (inactive),43%,29.6%,-1.17% (inactive),-2.95% (inactive)
CN(C)C(=O)Oc1ccc[n+](C)c1,92% (inactive),102% (inactive),87% (inactive),5.36% (inactive),81.6%,87%,-1.17% (inactive),-2.33% (inactive)
CCn1nc(C(=O)O)c(=O)c2cc3c(cc21)OCO3,69% (inactive),86.7% (inactive),106% (inactive),6.56% (inactive),99.3%,106%,-1.17% (inactive),1.83% (inactive)
Cc1nc2ncnn2c(C)c1CCC(=O)NCCCN1CCN(c2cccc(Cl)c2)CC1,78% (inactive),76.4% (inactive),96.5% (inactive),6.44% (inactive),90.1%,96.5%,-2.21% (inactive),-3.77% (inactive)

SMILES,viability [1],viability [2],viability [3],differential viability (reversal) ([4]; H69AR cells + 2 uM doxorubicin),"viability [4, 7]","viability [4, 8]",inhibition [5],inhibition [6]
Cc1ccc2c(c1)N(CC(=O)N1CCCCC1c1cccnc1)C(=O)CO2 (stereo unspecified),106% (inactive),99.8% (inactive),95% (inactive),-4.01% (inactive),99%,95%,-2.84% (inactive),-5.82% (inactive)
CC(CCc1ccccc1)NC(=O)C1CCN(S(=O)(=O)c2cnc[nH]2)CC1 (stereo unspecified),110% (inactive),96.4% (inactive),91.3% (inactive),10.2% (inactive),81.1%,91.3%,-9.73% (inactive),-3.45% (inactive)
Nc1nc(Cl)nc2c1ncn2[C@H]1C[C@H](O)[C@@H](CO)O1,116% (inactive) and 105% (inactive),67% (inactive) and 36.3% (inactive),93.8% (inactive),-9.28% (inactive) and -31.8% (inactive),103% and 81.2%,93.8% and 49.4%,2.34% (inactive) and 0.52% (inactive),1% (inactive) and -1% (inactive)
CCOC(=O)C1CCCN(CC(=O)NC2CC2)C1 (stereo unspecified),112% (inactive),96.6% (inactive),88.2% (inactive),-1.56% (inactive),89.7%,88.2%,-7.16% (inactive),-2.91% (inactive)
Cc1ccc(CN2C(=O)CCC2C(=O)NCCCN2CCCC(C)C2)cc1 (stereo unspecified),82% (inactive),113% (inactive),97.4% (inactive),8.96% (inactive),88.4%,97.4%,-3.07% (inactive),-3.45% (inactive)
CC1(C)NC(=O)N(CC(O)CN2CCCC2)C1=O (stereo unspecified),96% (inactive),103% (inactive),97.2% (inactive),2.99% (inactive),94.2%,97.2%,0.13% (inactive),-2.79% (inactive)
COc1ccc(CC(=O)Nc2c3c(nn2-c2cccc(Cl)c2)CS(=O)C3)cc1 (stereo unspecified),111% (inactive),95.6% (inactive),104% (inactive),14.5% (inactive),89.5%,104%,-2.73% (inactive),-1.97% (inactive)
O=C(CN1CCN(Cc2ccccc2)CC1)Nc1ccc(Cl)cn1,94% (inactive),88.8% (inactive),85.1% (inactive),-1.43% (inactive),86.5%,85.1%,-8.08% (inactive),4.35% (inactive)
CC1(C)O[C@@H]2C[C@H]3[C@@H]4C[C@H](F)C5=CC(=O)CC[C@]5(C)[C@H]4[C@@H](O)C[C@]3(C)[C@]2(C(=O)CO)O1,104% (inactive),107% (inactive),95.2% (inactive),-2.5% (inactive),97.7%,95.2%,-5.45% (inactive),-0.5% (inactive)
O=C(CN1C(=O)c2ccccc2S1(=O)=O)Nc1ccc(S(=O)(=O)N2CCCCCC2)cc1,110% (inactive),81.4% (inactive),103% (inactive),14.2% (inactive),89.3%,103%,5.48% (inactive),-1.45% (inactive)
CCOC(=O)CSc1nnc(NCC(=O)OC(C)C)c(=O)[nH]1,102% (inactive),93.9% (inactive),93.3% (inactive),1.93% (inactive),91.4%,93.3%,-1.56% (inactive),-3.61% (inactive)
CC(C)n1nnnc1SCC(=O)Nc1ccccc1N1CCOCC1,53% (inactive),98.4% (inactive),98.5% (inactive),-0.48% (inactive),99%,98.5%,-5.75% (inactive),2.73% (inactive)
CC(C)CN(CC(C)C)C(=O)CS(=O)(=O)Cc1ccccc1,87% (inactive),98.8% (inactive),91.4% (inactive),3.15% (inactive),88.2%,91.4%,-5.75% (inactive),1.13% (inactive)
Cc1nc(CCNS(=O)(=O)c2cccs2)cs1,86% (inactive),105% (inactive),97.5% (inactive),11.5% (inactive),86%,97.5%,7.92% (inactive),-12.8% (inactive)
CC(C)(C)C(=O)OCC1OC(n2cnc(C(N)=O)n2)C(O)C1O (stereo unspecified),89% (inactive),99.1% (inactive),96.1% (inactive),1.56% (inactive),94.5%,96.1%,-8.22% (inactive),-2.36% (inactive)
N=c1nc(N2CCCCC2)cc(N)n1O,96% (inactive),89.3% (inactive),99.8% (inactive),7.85% (inactive),92%,99.8%,-1.17% (inactive),-1.83% (inactive)
C/C=C(\CS(=O)(=O)c1ccccc1)S(=O)(=O)c1ccccc1,110% (inactive),85.1% (inactive),6.84% (active),-0.38% (inactive),7.22%,6.84%,-0.91% (inactive),-4.26% (inactive)
O=C(CNC(=O)c1cc2ccccc2o1)NCc1cccs1,122% (inactive),80.8% (inactive),84.4% (inactive),-4.37% (inactive),88.8%,84.4%,0.26% (inactive),5.74% (inactive)
COc1ccc(/C=C/C(=O)Nc2ccccc2C(=O)O)cc1OC,104% (inactive),64.4% (inactive),94.7% (inactive),0.56% (inactive),94.1%,94.7%,0.78% (inactive),-1.83% (inactive)
CC(C)(C)c1ccc(C(=O)N2CCC(C(=O)NCc3ccncc3)CC2)cc1,110% (inactive),95.6% (inactive),88.8% (inactive),-5.45% (inactive),94.3%,88.8%,-3.2% (inactive),-8.18% (inactive)
CCCCOC(=O)c1cccc(NC(=O)CC)c1,113% (inactive),91.1% (inactive),89.6% (inactive),1.34% (inactive),88.3%,89.6%,5.71% (inactive),13.4% (inactive)
CCCCCC(=O)N(CN1C(=O)CCC1=O)c1ccccc1,93% (inactive),104% (inactive),90.9% (inactive),3.52% (inactive),87.4%,90.9%,-7.3% (inactive),-0.73% (inactive)
CCOC(=O)N1CCC(N(CCCOC)C(=O)Nc2ccc(CC)cc2)CC1,106% (inactive),92.7% (inactive),98.9% (inactive),13% (inactive),86%,98.9%,-0.26% (inactive),-2.3% (inactive)
